Assay results: ChEMBL document CHEMBL1143691, “Unusual naphthoquinone derivatives from the twigs of Avicennia marina” (2007)
Values after ≈ are worked out from the molar mass of the structure shown.

Experiments:
Assay type in all cases: functional
K562 = assay: Antiproliferative activity against human K562 cells
L929 = assay: Antiproliferative activity against mouse L929 cells
HeLa = assay: Cytotoxicity against human HeLa cells
Outline: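 Cytotoxicity in HeLa human cervix carcinoma cells (DSM ACC 57). Reported as CC50, the concentration that kills 50% of treated cells.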

Staphylococcus aureus = assay: Antimicrobial activity against methicillin-resistant Staphylococcus aureus 134/93 by micro-broth dilution method
Outline: (§1)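 MIC determined by microbroth dilution following NCCLS (National Committee for Clinical Laboratory Standards) guidelines. Each value is the mean of three independent experiments.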

[1] = tested on: Mycolicibacterium fortuitum; assay: Antimicrobial activity against Mycobacterium fortuitum B by micro-broth dilution method
Outline: (§2)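 MIC by microbroth dilution following National Committee for Clinical Laboratory Standards guidelines; values are the mean of three independent experiments. Ciprofloxacin served as the antibacterial reference and amphotericin B as the antifungal reference.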

Enterococcus faecalis = assay: Antimicrobial activity against vancomycin-resistant Enterococcus faecalis 1528 by micro-broth dilution method; outline: as §1
[2] = tested on: Mycolicibacterium smegmatis; assay: Antimicrobial activity against Mycobacterium smegmatis SG 987 by microbroth dilution method; outline: as §2
Candida albicans = assay: Antimicrobial activity against Candida albicans BMSY 212 by micro-broth dilution method; outline: as §2
Mycolicibacterium vaccae = assay: Antimicrobial activity against Mycobacterium vaccae IMET 10670 by microbroth dilution method; outline: as §2
Mycolicibacterium aurum = assay: Antimicrobial activity against Mycobacterium aurum SB 66 by micro-broth dilution method; outline: as §2

SMILES | GI50 (K562) | GI50 (L929) | CC50 (HeLa) | MIC (Staphylococcus aureus) | MIC [1] | MIC (Enterococcus faecalis) | MIC [2] | MIC (Candida albicans) | MIC (Mycolicibacterium vaccae) | MIC (Mycolicibacterium aurum)
CC(C)(O)[C@@H]1CC2=C(O1)C(=O)c1ccccc1C2=O [STENOCARPOQUINONE B] | 0.2 µg/mL (≈ 0.774 µM) | 1.2 µg/mL (≈ 4.65 µM) | 4.3 µg/mL (≈ 16.6 µM) | 12.5 µg/mL (≈ 48.4 µM) | 25 µg/mL (≈ 96.8 µM) | 25 µg/mL (≈ 96.8 µM) | 12.5 µg/mL (≈ 48.4 µM) | 12.5 µg/mL (≈ 48.4 µM) | 6.25 µg/mL (≈ 24.2 µM) | 12.5 µg/mL (≈ 48.4 µM)
O=C(O)c1cn(C2CC2)c2cc(N3CCNCC3)c(F)cc2c1=O [CIPROFLOXACIN] |  |  |  | 12.5 µg/mL (≈ 37.7 µM) | 0.2 µg/mL (≈ 0.604 µM) | 0.8 µg/mL (≈ 2.41 µM) | 0.4 µg/mL (≈ 1.21 µM) |  | 0.2 µg/mL (≈ 0.604 µM) | < 0.05 µg/mL
CC(C)(O)c1cc2c(o1)C(=O)c1ccccc1C2=O [AVICEQUINONE C] | 1.1 µg/mL (≈ 4.29 µM) | 0.8 µg/mL (≈ 3.12 µM) | 3.2 µg/mL (≈ 12.5 µM) | 6.25 µg/mL (≈ 24.4 µM) | 12.5 µg/mL (≈ 48.8 µM) | 50 µg/mL (≈ 195 µM) | 6.25 µg/mL (≈ 24.4 µM) | 12.5 µg/mL (≈ 48.8 µM) | 6.25 µg/mL (≈ 24.4 µM) | 6.25 µg/mL (≈ 24.4 µM)
CC(C)(O)[C@H]1OC2=C(C(=O)c3ccccc3C2=O)[C@@H]1O [AVICEQUINONE A] |  |  |  | 6.25 µg/mL (≈ 22.8 µM) | 12.5 µg/mL (≈ 45.6 µM) | 50 µg/mL (≈ 182 µM) | 12.5 µg/mL (≈ 45.6 µM) | 12.5 µg/mL (≈ 45.6 µM) | 12.5 µg/mL (≈ 45.6 µM) | 12.5 µg/mL (≈ 45.6 µM)
C[C@@H]1[C@H](O)[C@@H](C)/C=C/C=C/C=C/C=C/C=C/C=C/C=C/[C@H](O[C@@H]2O[C@H](C)[C@@H](O)[C@H](N)[C@@H]2O)C[C@@H]2O[C@](O)(C[C@@H](O)C[C@@H](O)[C@H](O)CC[C@@H](O)C[C@@H](O)CC(=O)O[C@H]1C)C[C@H](O)[C@H]2C(=O)O [AMPHOTERICIN B] |  |  |  |  |  |  |  | < 0.05 µg/mL |  | 

Continued, in another order:

GI50 (K562) | SMILES | GI50 (L929) | CC50 (HeLa) | MIC (Staphylococcus aureus) | MIC [1] | MIC (Enterococcus faecalis) | MIC [2] | MIC (Candida albicans) | MIC (Mycolicibacterium vaccae) | MIC (Mycolicibacterium aurum)
0.01 µg/mL (≈ 0.0117 µM) | CC(=O)O[C@H]1C(=O)[C@@]2(C)[C@H]([C@H](OC(=O)c3ccccc3)[C@]3(O)C[C@H](OC(=O)[C@H](O)[C@@H](NC(=O)c4ccccc4)c4ccccc4)C(C)=C1C3(C)C)[C@]1(OC(C)=O)CO[C@@H]1C[C@@H]2O [PACLITAXEL] | 0.1 µg/mL (≈ 0.117 µM) | 0.01 µg/mL (≈ 0.0117 µM) |  |  |  |  |  |  | 
> 10 µg/mL | COc1c2c(c(OC)c3ccccc13)O[C@H](C(C)(C)O)C2 [AVICENOL C] | > 10 µg/mL | > 10 µg/mL |  |  |  |  |  |  | 
> 10 µg/mL | COC(=O)c1ccccc1/C(OC)=C1/C[C@@H](C(C)(C)O)OC1=O [AVICENNONE A] | > 10 µg/mL | > 10 µg/mL |  |  |  |  |  |  | 
> 10 µg/mL | COc1c2c(c(OC)c3ccccc13)[C@H](O)[C@@H](C(C)(C)O)O2 [AVICENOL A] | > 10 µg/mL | > 10 µg/mL |  |  |  |  |  |  | 
